System: MS2 coat protein
Experiment: apparent Kd, MS2 coat protein; higher = weaker binding; RNA-MaP array; FMN 200 µM where present
Procedure, shortened: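 Designs were transcribed by stalled E. coli RNA polymerase on Illumina sequencing-chip clusters. They were titrated with SNAP-549-labelled MS2 coat protein from 0.7 or 1.5 nM, doubling to 3 µM, without and then with constant ligand. Buffer: 100 mM Tris-HCl pH 7.5, 80 mM KCl, 4 mM MgCl2, BSA, DTT, yeast tRNA, Tween-20. Green signal was normalised to red-channel RNA signal and control-cluster median Fmax. Apparent Kd is the median of filtered per-cluster binding-curve fits.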

[1] = designed as: OFF switch for flavin mononucleotide, no ligand
[2] = ligand present: flavin mononucleotide, designed as: OFF switch for flavin mononucleotide
[3] = designed as: ON switch for flavin mononucleotide, no ligand
[4] = ligand present: flavin mononucleotide, designed as: ON switch for flavin mononucleotide

Sequence | apparent Kd [1] [nM] | apparent Kd [2] [nM] | apparent Kd [3] [nM] | apparent Kd [4] [nM]
GUCAGCUCGUGAGGAUAUACAACACUGCUUCGGCAGUGUAUUAAGAUCACAUGAGGAUCACCCAUGUAGAAGGAACGAGCUGAU | 7.52 | 24.2 | – | –
AGCUGUGGCAGAGGAUAUACCUCAAUAAUCCAUUGCAAAUAGCGAUGGACAUGAGGAUCACCCAUGUAGAAGGCUGUCUCAGCA | 323 | 733 | – | –
UAUUAUUGCAAGGAUAUGCUUUUUAUUUCUUUUGCAGAAGGUGCAACAUGAGGAUCACCCAUGUUUCCGGGUAU | 19.7 | 28.9 | – | –
CAGCGAUAGCUGAACAAUCUAUCUGAGGAUAUCAUGAAUAAACAUGAGGAUCACCCAUGUAAAUAUGAGAAGGCAGAUAGAUUG | – | – | 4.82 | 4.78
CUAUGAAGAAUAGGAUAUUCGAUCAAAAGGAUAGAAGAAGGGUUACAUGAGGAUCACCCAUGUAUGCACAUGAGGAUCCCUUAG | 188 | 196 | – | –
UAUCGCAGUGCAGGAUAUCCAAGGUUUGGCGAAGGAGAAGGGCACGCGACAUGAGGAUCACCCAUGUAAAGUGUGGCGUCCUCU | 116 | 62.2 | – | –
AGUAACAGAGGAUAUACUAUUUUAUGUGUUUGUUAUUUUAAACAUGAGGAUCACCCAUGUAGAAGGCUGAAUAA | 21.8 | 24.1 | – | –
CUCUUGGCAGGAUAUGCUCUCUUAGACAUGAGGAUCACCCAUGUGCUCAUUCCUUCUUUUGCAGAAGGGCCUUAAC | 71.4 | 52.3 | – | –
CUCUUGUCAGGAUAUUAUGGACGAUAGCAGGACUACGUCAGUGAGAAGGGACAUGAGGAUCACCCAUGUAAAAU | 82 | 67.2 | – | –
CGGAGGUCAGGAUAUGCAUGGCGGGACUUGCGUCGUGGCGUGCAGAAGGGACAUGAGGAUCACCCAUGUGGAGG | 155 | 267 | – | –
UGCUAGUCAGGAUAUACGUACAUGUCAUUAGACGUGAAGGGACAUGAGGAUCACCCAUGUAGAAGGGACUAGCU | 42.4 | 149 | – | –
GCACGGUUUGUAGGAUAUGCAUAGCAUUGCUAUGCAGAAGGACAUGAGGAUCACCCAUGUAUGUAUUCCAUACAUUUCCCGUGC | 5.62 | 5.63 | – | –
UUAUUAGCAGGAUAUAUCCAGGAUUACAUGAGGAUCACCCAUGUGACCGCUUGAGAUUCUAUAGAAGGGCUUUAUU | 29.6 | 29.8 | – | –
GCUCUGCGAGGAUAUACAUGAGGAUCACCCAUGUGCGAGUUACUUGUGAGGUCGGUUGGUAGAAGGCGCGGAGG | 106 | 89.8 | – | –
CCUUACACCGAGAAGGGCACGUAUUGAAGAGGGUGCCAGGAACAUCACAUGAGGAUCACCCAUGUGCAGGAUAUCGGCAGGAAC | 9.78 | 22.3 | – | –
AGGAGGUGAGGAUAUGCUGCUCGUCACUUGCGUGAUGAGUAGCAGAAGGCACAUGAGGAUCACCCAUGUAAAGA | 117 | 105 | – | –
CCAUGUUAGCAGGAUAUGCAAUUAUUCUUUUACGCAGAAGGGCUUACAUGAGGAUCACCCAUGUAACAUUUCAU | 18.4 | 77.8 | – | –
UCUGCCGCCGUGAGGAUAUGCCCAAAUAAAAGCGGGCAGAAGGCACAUGAGGAUCACCCAUGUCCCGCGGUUUU | 15.8 | 38.4 | – | –
ACUUUACAUGAGGAUCACCCAUGUUUUGGUGGAUCAGGAUAUAAAUUGAAUGAGUUUUAGUUAGAAGGGAUAUUUA | – | – | 89.8 | 99
AGUAACAGAGGAUAUACUAUUUUAUGUGUUUGUUAUUUUGAACAUGAGGAUCACCCAUGUAGAAGGCUGAAUAA | 25 | 26 | – | –
UGAUUGCCUGUAAGGAUAUCUACGGCCGUUCGCUGGGAGAAGGUACAUGAGGAUCACCCAUGUACAGUCAUGGG | 42.9 | 93.5 | – | –
UUCUUGGCAGGAUAUGCUCUCUUAGACAUGAGGAUCACCCAUGUGUUCAUUCUUUCUUUUGCAGAAGGGCCUUAAU | 56.5 | 69.9 | – | –
AUAAUUUUAUAUUUAUUUUUAUUCAGAAGGCAUAACAUGAGGAUCACCCAUGUAAAUUAAUGUUAUGAGGAUAUGAUUUGGUUA | 26.2 | 123 | – | –
GUGCGACAUGAGGAUCACCCAUGUGAGGAUAUCCCGGGCCGGGCUUUUGCCCGGCCCGGGAGAAGGCGCGUCGU | 68.4 | 70.7 | – | –
UUAUUAUAUGUAGGAUAUGCAUAUUAUUAUUAUGCAGAAGGACAUGAGGAUCACCCAUGUAUAUUAUUGUUAUAUAUUAUAUAU | 24.8 | 39.3 | – | –
CAGCGAUAGCUGAACAAUCUAUCUGAGGAUAUUCAUAUUAAAACAUGAGGAUCACCCAUGUAUUGGGAGAAGGCAGAUAGAUUG | – | – | 42.1 | 6.53
AAAGUGUAAGGAUAUGCUGCUCGUCACUUGCGUGAUGAGUAGCAGAAGGUACAUGAGGAUCACCCAUGUAAAAA | 28.8 | 38.3 | – | –
AAUGAGUUUCUCACACUGUUCACAUGAGGAUCACCCAUGUACAGAAGGUAGAGACUUCCGGUCGCUAAGGAUAUGUAGAGGGUC | 5.05 | 6.01 | – | –

Source: the EternaBench riboswitch data
